Reference: ChEMBL document CHEMBL4196123, “Discovery of an Orally Bioavailable Dual PI3K/mTOR Inhibitor Based on Sulfonyl-Substituted Morpholinopyrimidines” (ACS Med Chem Lett, 2018)

Tests used:
Mus musculus = experiment: Toxicity in Balb/c nu/nu mouse xenografted with human HT-29 cells harboring PIK3CA P449T mutant assessed as body weight loss at 7.5 mg/kg, po administered daily via gavage for 27 days relative to control; type: organism-based; conditions: in vivo, 648 h
Summary of the method: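 Balb/c nu/nu mice with HT-29 xenografts (mean tumor about 240 mm³) received daily oral gavage for 27 days. Body weight change was measured and plotted over time. Mean ± SEM, n = 6.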

[1] = Tmax in CD1 mouse at 10 mg/kg, po administered via gavage by LC-MS/MS analysis; type: ADME, organism-based; conditions: in vivo
[2] = AUClast in CD1 mouse at 10 mg/kg, po administered via gavage by LC-MS/MS analysis; type: ADME, organism-based; parameters: dose 10 mg/kg, time 0 - last, route oral; conditions: in vivo
HT-29 = experiment: Antitumor activity against human HT-29 cells harboring PIK3CA P449T mutant xenografted in Balb/c nu/nu mouse assessed as tumor growth inhibition at 7.5 mg/kg, po administered daily via gavage for 27 days relative to control; type: functional; conditions: HT-29, po, 648 h, read-out: TGI
Summary of the method: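 Balb/c nu/nu mice carrying HT-29 xenografts were dosed by daily oral gavage for 27 days, starting when mean tumor size was about 240 mm³; vehicle group as control. Tumor volume estimated over time, and TGI calculated after 27 days. Mean ± SEM, n = 6. Dunnett's multiple comparison test.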

[3] = AUClast in CD1 mouse at 5 mg/kg, iv by LC-MS/MS analysis; type: ADME, organism-based; parameters: dose 5 mg/kg, time 0 - last, route intravenous; conditions: in vivo
[4] = Intrinsic clearance in mouse liver microsomes at […] pretreated up to 45 mins followed by NADPH addition and measured by LC-MS/MS analysis; type: ADME, microsome; conditions: read-out: CLH
[5] = target: Serine/threonine-protein kinase mTOR (Homo sapiens, UniProt P42345); experiment: Inhibition of recombinant human GST-tagged mTOR catalytic domain (1360 to 2549 residues) expressed in baculovirus expression system using GFP-4EBP1 as substrate measured after 1 hr by Lathascreen method
Cytochrome P450 2C8 = Cytochrome P450 2C8 (Homo sapiens, UniProt P10632); experiment: Inhibition of CYP2C8 in human liver microsomes using paclitaxel as substrate pretreated for 5 mins followed by NADPH addition and measured after 10 mins by LC-MS analysis; type: ADME
Cytochrome P450 1A2 = Cytochrome P450 1A2 (Homo sapiens, UniProt P05177); experiment: Inhibition of CYP1A2 in human liver microsomes using phenacetin as substrate pretreated for 5 mins followed by NADPH addition and measured after 10 mins by LC-MS analysis; type: ADME
Chain of Cytochrome P450 1A2 (P05177 whole entry): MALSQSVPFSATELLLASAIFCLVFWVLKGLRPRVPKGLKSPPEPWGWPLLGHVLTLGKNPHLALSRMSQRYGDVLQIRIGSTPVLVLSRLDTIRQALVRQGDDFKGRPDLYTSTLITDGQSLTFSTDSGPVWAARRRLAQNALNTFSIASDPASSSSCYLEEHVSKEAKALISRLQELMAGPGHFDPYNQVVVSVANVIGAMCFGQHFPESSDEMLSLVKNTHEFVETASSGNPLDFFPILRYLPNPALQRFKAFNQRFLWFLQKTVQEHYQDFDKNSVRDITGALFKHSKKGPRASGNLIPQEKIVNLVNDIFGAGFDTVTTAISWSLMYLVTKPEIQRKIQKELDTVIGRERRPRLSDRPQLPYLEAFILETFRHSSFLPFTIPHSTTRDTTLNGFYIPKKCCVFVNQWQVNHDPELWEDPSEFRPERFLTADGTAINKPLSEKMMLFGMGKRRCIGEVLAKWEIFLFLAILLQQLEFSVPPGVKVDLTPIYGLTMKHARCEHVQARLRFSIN

Chain of Cytochrome P450 2C8 (P10632 whole entry): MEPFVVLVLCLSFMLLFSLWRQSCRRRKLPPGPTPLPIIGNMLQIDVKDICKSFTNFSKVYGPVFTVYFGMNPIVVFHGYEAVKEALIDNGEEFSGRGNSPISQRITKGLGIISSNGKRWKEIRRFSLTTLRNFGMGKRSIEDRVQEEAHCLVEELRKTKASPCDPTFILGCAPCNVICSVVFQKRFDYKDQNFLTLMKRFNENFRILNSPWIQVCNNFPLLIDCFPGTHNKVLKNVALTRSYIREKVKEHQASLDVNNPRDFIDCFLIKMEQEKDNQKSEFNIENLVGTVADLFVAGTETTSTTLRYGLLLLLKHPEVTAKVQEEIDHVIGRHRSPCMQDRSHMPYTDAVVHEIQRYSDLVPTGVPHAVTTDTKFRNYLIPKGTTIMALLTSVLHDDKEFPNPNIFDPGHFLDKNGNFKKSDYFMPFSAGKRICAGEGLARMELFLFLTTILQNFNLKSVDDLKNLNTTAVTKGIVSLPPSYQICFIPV

## C[C@H]1COCCN1c1nc(-c2cnc(N)cc2F)cc(C2(S(C)(=O)=O)CC2)n1
Mus musculus
  Activity: 15%
[1]
  Tmax: 15 min
[2]
  AUC(0-t): 10400 ng·h/mL
HT-29
  inhibition in vivo at 7.5 mg/kg: 72.9%
[3]
  AUC(0-t): 5440 ng·h/mL
[4]
  CLint scaled: 40 to 140 mL/min/kg
[5]
  IC50: 0.186 µM
Cytochrome P450 2C8
  IC50: > 10 µM
Cytochrome P450 1A2
  IC50: > 10 µM
